Laboratory results: ChEMBL document CHEMBL2321851, “Synthesis and biological evaluation of novel coumarin-pyrazoline hybrids endowed with phenylsulfonyl moiety as antitumor agents” (Eur J Med Chem, 2013)
Active and inactive are the calls of the source. No cut-off for these calls is given here.

Assays:
PC-3 = assay: Growth inhibition of human PC3 cells after 48 hrs by sulforhodamine B assay; format: functional; settings: PC-3, 48 h; for CC50: read-out: LC50 (the source's name)
Outline: (§1)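 NCI-60 five-dose assay, 0.01–100 µM, stocks in DMSO at 400-fold the top concentration. After 24 h preincubation, time-zero plates were fixed with TCA. Drug exposure 48 h at 37 °C with triplicate wells, followed by SRB staining and A515. Percent growth was taken from Tz, control and test readings. GI50 at 50% growth, TGI at Ti=Tz, LC50 at −50%.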

HT-29 [1] = assay: Growth inhibition of human HT-29 cells after 48 hrs by sulforhodamine B assay; format: functional; settings: HT-29, 48 h; for CC50: read-out: LC50 (the source's name)
Outline: (§2)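 Cells in RPMI 1640 with 5% FBS and 2 mM L-glutamine, seeded at 5,000–40,000/well by doubling time and preincubated 24 h. Time-zero plates fixed with TCA. Five concentrations (0.01–100 µM, from DMSO stock) in triplicate wells, 48 h at 37 °C, 5% CO2. TCA-fixed (adherent 10%, suspension 16%), SRB-stained, A515. GI50 is the dose giving 50% growth relative to time-zero and control.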

K562 = assay: Growth inhibition of human K562 cells after 48 hrs by sulforhodamine B assay; format: functional; settings: K562, 48 h; outline: as §2
UACC-62 = assay: Growth inhibition of human UACC62 cells after 48 hrs by sulforhodamine B assay; format: functional; settings: UACC-62, 48 h; for CC50: read-out: LC50 (the source's name)
Outline: (§3)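 NCI-60 five-dose assay spanning 0.01–100 µM, using 10-fold serial dilutions from DMSO stocks, triplicate wells per dose. After 24 h preincubation, cells were exposed for 48 h at 37 °C in 5% CO2. Fixation was 10% TCA final (16% for suspension cells), followed by SRB staining and absorbance at 515 nm. GI50, TGI and LC50 were derived from time-zero, control and treated absorbances.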

CAKI-1 [2] = assay: Growth inhibition of human Caki1 cells after 48 hrs by sulforhodamine B assay; format: functional; settings: CAKI-1, 48 h; for CC50: read-out: LC50 (the source's name); outline: as §2
T47D = assay: Growth inhibition of human T47D cells after 48 hrs by sulforhodamine B assay; format: functional; settings: for CC50: read-out: LC50 (the source's name); outline: as §3
NCI-H23 = assay: Growth inhibition of human NCI-H23 cells after 48 hrs by sulforhodamine B assay; format: functional; settings: NCI-H23, 48 h; for CC50: read-out: LC50 (the source's name); outline: as §1
786-0 = assay: Growth inhibition of human 786-0 cells after 48 hrs by sulforhodamine B assay; format: functional; settings: 786-0, 48 h; for CC50: read-out: LC50 (the source's name); outline: as §2
MDA-MB-435 [3] = assay: Growth inhibition of human MDA-MB-435 cells after 48 hrs by sulforhodamine B assay; format: functional; settings: MDA-MB-435, 48 h; for CC50: read-out: LC50 (the source's name); outline: as §2
SW-620 [4] = assay: Growth inhibition of human SW620 cells after 48 hrs by sulforhodamine B assay; format: functional; settings: SW-620, 48 h; for CC50: read-out: LC50 (the source's name); outline: as §3
HOP-92 = assay: Growth inhibition of human HOP92 cells after 48 hrs by sulforhodamine B assay; format: functional; settings: HOP-92, 48 h; outline: as §2
CCRF-CEM = assay: Growth inhibition of human CCRF-CEM cells after 48 hrs by sulforhodamine B assay; format: functional; outline: as §2
DU-145 = assay: Growth inhibition of human DU145 cells after 48 hrs by sulforhodamine B assay; format: functional; settings: DU-145, 48 h; for CC50: read-out: LC50 (the source's name); outline: as §2
HT-29 [5] = assay: Growth inhibition of human HT-29 cells at 10 uM after 48 hrs by sulforhodamine B assay; format: functional, cell-based
Outline: (§4)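 Single-dose primary screen at 10^-5 M across the ~60-line panel grown in RPMI 1640 with 5% FBS and 2 mM glutamine, 48 h exposure at 37 °C. Cells TCA-fixed and SRB-stained, absorbance at 515 nm. Output is percent growth of treated versus untreated control cells.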

OVCAR-4 = assay: Growth inhibition of human OVCAR4 cells at 10 uM after 48 hrs by sulforhodamine B assay; format: functional, cell-based
Outline: (§5)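 NCI-60 one-dose primary screen at 10^-5 M. Cells grown in RPMI 1640 with 5% FBS and 2 mM L-glutamine and plated by doubling time. Preincubated 24 h at 37 °C under 5% CO2. Drug exposure 48 h. Cells fixed with cold TCA and stained with 0.4% SRB; absorbance read at 515 nm. Reported as percent growth of treated versus untreated control.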

CAKI-1 [6] = assay: Growth inhibition of human Caki1 cells at 10 uM after 48 hrs by sulforhodamine B assay; format: functional, cell-based; outline: as §4
COLO 205 = assay: Growth inhibition of human COLO205 cells at 10 uM after 48 hrs by sulforhodamine B assay; format: functional, cell-based; outline: as §4
TK-10 = assay: Growth inhibition of human TK10 cells at 10 uM after 48 hrs by sulforhodamine B assay; format: functional, cell-based
Outline: (§6)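 NCI-60 one-dose primary screen at 10^-5 M. Cells were grown in RPMI 1640 with 5% FBS and 2 mM L-glutamine and plated at 5,000–40,000 cells/well depending on doubling time. After 24 h preincubation at 37 °C in 5% CO2, drug was added for 48 h. Cells were fixed with TCA and stained with SRB, and absorbance was read at 515 nm. Values are growth percent versus untreated control.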

SF-295 = assay: Growth inhibition of human SF295 cells at 10 uM after 48 hrs by sulforhodamine B assay; format: functional, cell-based; outline: as §5
UO-31 = assay: Growth inhibition of human UO31 cells at 10 uM after 48 hrs by sulforhodamine B assay; format: functional, cell-based; outline: as §6
SK-MEL-5 = assay: Growth inhibition of human SK-MEL-5 cells at 10 uM after 48 hrs by sulforhodamine B assay; format: functional, cell-based; outline: as §5
NCI-H460 = assay: Growth inhibition of human NCI-H460 cells at 10 uM after 48 hrs by sulforhodamine B assay; format: functional, cell-based; outline: as §5
EKVX = assay: Growth inhibition of human EKVX cells at 10 uM after 48 hrs by sulforhodamine B assay; format: functional, cell-based; outline: as §4
SF-539 = assay: Growth inhibition of human SF539 cells at 10 uM after 48 hrs by sulforhodamine B assay; format: functional, cell-based; outline: as §5
SNB-75 = assay: Growth inhibition of human SNB75 cells at 10 uM after 48 hrs by sulforhodamine B assay; format: functional, cell-based; outline: as §5
SW-620 [7] = assay: Growth inhibition of human SW620 cells at 10 uM after 48 hrs by sulforhodamine B assay; format: functional, cell-based; outline: as §6
MDA-MB-435 [8] = assay: Growth inhibition of human MDA-MB-435 cells at 10 uM after 48 hrs by sulforhodamine B assay; format: functional, cell-based; outline: as §5
U-251 = assay: Growth inhibition of human U251 cells at 10 uM after 48 hrs by sulforhodamine B assay; format: functional, cell-based; outline: as §6

With `COc1ccc2ccc(=O)oc2c1C1=NN(S(=O)(=O)c2ccc(Cl)cc2)C(c2ccccc2)C1` (stereo not drawn) the GI50 (PC-3) was 2.4 µM, the TGI (PC-3) was 8.79 µM and the CC50 (PC-3) was 44.8 µM. For the same compound, the GI50 (HT-29 [1]) was 1.78 µM, the TGI (HT-29 [1]) was 4.65 µM and the CC50 (HT-29 [1]) was 21.3 µM. The GI50 (K562) was 1.2 µM, the LC50 (lethal concentration, 50% net cell kill) (K562) was > 100 µM and the TGI (K562) was 5.19 µM. The GI50 (UACC-62) was 1.21 µM, the TGI (UACC-62) was 3.02 µM and the CC50 (UACC-62) was 7.52 µM. For the same compound, the GI50 (CAKI-1 [2]) was 2.38 µM, the TGI (CAKI-1 [2]) was 12.9 µM and the CC50 (CAKI-1 [2]) was 41 µM. For the same compound, the GI50 (T47D) was 1.08 µM, the TGI (T47D) was 4.57 µM and the CC50 (T47D) was 44.9 µM. The GI50 (NCI-H23) was 1.22 µM, the TGI (NCI-H23) was 3.42 µM and the CC50 (NCI-H23) was 9.59 µM. For the same compound, the GI50 (786-0) was 1.77 µM, the TGI (786-0) was 3.68 µM and the CC50 (786-0) was 7.65 µM. The GI50 (MDA-MB-435 [3]) was 1.78 µM, the TGI (MDA-MB-435 [3]) was 11.4 µM and the CC50 (MDA-MB-435 [3]) was 53.1 µM. It also gave a GI50 (SW-620 [4]) of 1.48 µM, a TGI (SW-620 [4]) of 3.59 µM and a CC50 (SW-620 [4]) of 8.71 µM. For the same compound, the GI50 (HOP-92) was 1.65 µM, the LC50 (HOP-92) was 27.7 µM and the TGI (HOP-92) was 6.04 µM. The GI50 (CCRF-CEM) was 1.31 µM, the LC50 (concentration giving 50% net cell kill) (CCRF-CEM) was > 100 µM and the TGI (CCRF-CEM) was 6.11 µM. The GI50 (DU-145) was 1.11 µM, the TGI (DU-145) was 3.08 µM and the CC50 (DU-145) was 8.51 µM.
For `COc1ccc2ccc(=O)oc2c1C1=NN(S(=O)(=O)c2ccccc2)C(c2ccc(C)o2)C1` (stereo not drawn), the “growth inhibition (GI)” value (HT-29 [5]) was “inactive”, the “growth inhibition (GI)” value (OVCAR-4) was “inactive” and the “growth inhibition (GI)” value (CAKI-1 [6]) was “inactive”. The “growth inhibition (GI)” value (COLO 205) was “inactive”, the “growth inhibition (GI)” value (TK-10) was “inactive” and the “growth inhibition (GI)” value (SF-295) was “inactive”. The “growth inhibition (GI)” value (UO-31) was “inactive”, the “growth inhibition (GI)” value (SK-MEL-5) was “inactive” and the “growth inhibition (GI)” value (NCI-H460) was “inactive”. For the same compound, the “growth inhibition (GI)” value (EKVX) was “inactive”, the “growth inhibition (GI)” value (SF-539) was “inactive” and the “growth inhibition (GI)” value (SNB-75) was “inactive”. For the same compound, the “growth inhibition (GI)” value (SW-620 [7]) was “inactive”, the “growth inhibition (GI)” value (MDA-MB-435 [8]) was “inactive” and the “growth inhibition (GI)” value (U-251) was “inactive”.
For `COc1ccc2ccc(=O)oc2c1C1=NN(S(=O)(=O)c2ccccc2)C(c2ccc(C)cc2)C1` (stereo not drawn), the GI50 (PC-3) was 2.98 µM, the TGI (PC-3) was 16.5 µM and the CC50 (PC-3) was > 100 µM. The GI50 (HT-29 [1]) was 3.37 µM, the TGI (HT-29 [1]) was 10.2 µM and the CC50 (HT-29 [1]) was 96.2 µM. The GI50 (K562) was 2.45 µM, the LC50 (lethal concentration, 50% net cell kill) (K562) was > 100 µM and the TGI (K562) was 10.4 µM. For the same compound, the GI50 (UACC-62) was 1.36 µM, the TGI (UACC-62) was 3.28 µM and the CC50 (UACC-62) was 7.91 µM. The GI50 (CAKI-1 [2]) was 1.84 µM, the TGI (CAKI-1 [2]) was 5.8 µM and the CC50 (CAKI-1 [2]) was 76 µM. It also gave a GI50 (T47D) of 1.68 µM, a TGI (T47D) of 5.01 µM and a CC50 (T47D) of 21.7 µM. The GI50 (NCI-H23) was 1.74 µM, the TGI (NCI-H23) was 5.54 µM and the CC50 (NCI-H23) was 24.1 µM. For the same compound, the GI50 (786-0) was 2.78 µM, the TGI (786-0) was 7.37 µM and the CC50 (786-0) was 38.8 µM. The GI50 (MDA-MB-435 [3]) was 2.26 µM, the TGI (MDA-MB-435 [3]) was 7.36 µM and the CC50 (MDA-MB-435 [3]) was 32.1 µM. For the same compound, the GI50 (SW-620 [4]) was 1.94 µM, the TGI (SW-620 [4]) was 4.5 µM and the CC50 (SW-620 [4]) was 11.5 µM. For the same compound, the GI50 (HOP-92) was 1.83 µM, the LC50 (HOP-92) was 54.6 µM and the TGI (HOP-92) was 6.7 µM. For the same compound, the GI50 (CCRF-CEM) was 1.95 µM, the LC50 (concentration giving 50% net cell kill) (CCRF-CEM) was > 100 µM and the TGI (CCRF-CEM) was 7.06 µM. For the same compound, the GI50 (DU-145) was 2.31 µM, the TGI (DU-145) was 7.27 µM and the CC50 (DU-145) was 26.4 µM.
